The text below walks through data of ChEMBL document CHEMBL1151769, “Triprenylated flavonoids from Dorstenia psilurus and their alpha-glucosidase inhibition properties” (J Nat Prod, 2008).

Experiment [1] can be described thus: Inhibition of yeast alpha-D-glucosidase. Also on record: species or system Saccharomyces. The method, boiled down:
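α-Glucosidase (500 units/mL) with p-nitrophenyl glucopyranoside (0.7 mM final) in 50 mM phosphate buffer pH 6.9, 1% v/v DMSO, 37 °C, 10 min, with or without a range of inhibitor concentrations. Stopped with an equal volume of 100 mM Na2CO3, and p-nitrophenol read at 400 nm. Rate taken from the linear slope of 1-min readings. IC50 derived by kinetic fitting.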

In another experiment the test system is Canavalia ensiformis. Kind of experiment: Inhibition of jack bean beta-D-mannosidase at 800 uM.
Experiment [2] is described as follows: Inhibition of sweet almonds beta-D-glucosidase. Set-up: species or system Prunus dulcis.
Experiment [3] is described as follows: Inhibition of jack bean beta-D-mannosidase. Set-up: species or system Canavalia ensiformis.
For a further experiment, the system named is Prunus dulcis. Nature of the experiment: Inhibition of sweet almonds beta-D-glucosidase at 800 uM.

pIC50: −log10 of the molar value. Active and inactive are the calls of the source. No cut-off for these calls is given here.

On to `OC[C@H]1NC[C@H](O)[C@@H](O)[C@@H]1O` [DUVOGLUSTAT], for which, in experiment [1], the pIC50 (usually −log10 of the IC50, conventionally taken in molar units) was 3.37.
On to `C=C(C)[C@@H](O)Cc1ccc(-c2oc3c(CC=C(C)C)c(O)c4c(c3c(=O)c2O)OC(C)(C)CC4)cc1O` [DORSILURIN H], for which the result in the experiment on Canavalia ensiformis was inactive. Moreover, the pIC50 in experiment [2] was 3.17; in experiment [1], 4.62.
On the same counts, the results for `C=C(C)[C@@H](O)Cc1ccc(-c2oc3c4c(c(CC=C(C)C)c(O)c3c(=O)c2O)OC(C)(C)CC4)cc1O` [DORSILURIN I] are “inactive”, 3.37 and 4.67.
As to `CC(C)=CCc1ccc(-c2oc3c(CC=C(C)C)c(O)c(CC=C(C)C)c(O)c3c(=O)c2O)cc1O` [DORSILURIN F], the pIC50 in experiment [3] was 3.72; in experiment [2] it was 3.93; in experiment [1], 5.38.
As for `CC(C)=CCc1ccc(-c2oc3c4c(c5c(c3c(=O)c2O)OC(C)(C)CC5)OC(C)(C)CC4)cc1O` [DORSILURIN K], the result in the experiment on Canavalia ensiformis and in the experiment on Prunus dulcis was inactive. This compound also had a negative logarithm of the IC50 (pIC50) in experiment [1] of 4.36.
For the compound `C=C(C)[C@@H](O)Cc1ccc(-c2oc3c(CC=C(C)C)c(O)c(CC=C(C)C)c(O)c3c(=O)c2O)cc1O` [DORSILURIN G], the negative-log IC50 (pIC50) was 3.63 in experiment [3], 3.37 in experiment [2] and 5.12 in experiment [1].
`CC(C)=CCc1ccc(-c2oc3c(CC=C(C)C)c(O)c4c(c3c(=O)c2O)OC(C)(C)CC4)cc1O` [DORSILURIN J]: the pIC50 was 3.29 in experiment [3], 3.50 in experiment [2] and 4.77 in experiment [1].
In the same order, the values of `CC(C)=CCc1c(O)c(CC=C(C)C)c2oc(-c3ccc4c(c3)OC(C)(C)C=C4)c(O)c(=O)c2c1O` [DORSILURIN C] are 3.45, 3.37 and 4.95.
